In publication PMC11401921 (Nature Communications, 2024):
Read-outs that look alike come from different tables or passages of the source.

Tests used:
[1] = test system: Arabidopsis WT (Col) seedlings; assay: GO analysis of DEGs; type: in vivo, Arabidopsis thaliana; conditions: unique DEGs
In short: (§1)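 Ten-day-old WT Col seedlings were mock-treated or exposed to 50 μM ABA or test compound for 3 h, in biological duplicates. Total RNA was sequenced as 50 bp paired-end reads, about 20 million per sample. Reads were mapped to the Arabidopsis gene model and counted per gene, then tested for differential expression. DEGs were subjected to GO analysis.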

[2] = test system: Arabidopsis thaliana seeds (WT Col-0 and mutants); assay: Seed germination assay; type: in vivo; conditions: ABA 1 µM
In short: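 WT Col-0 and mutant seeds (pyr1/pyl1/pyl2/pyl4, pyl3/pyl7/pyl9/pyl11/pyl12, PYL4 overexpression) were stratified for 4 days. They were sown on half-strength MS agar with 1% sucrose containing 0.05% DMSO, 1 µM ABA, 1 µM test compound, or both. Each treatment used 40 seeds per plate on three plates, at 22 °C under long days. Seeds were scored daily as germinated when green cotyledons appeared.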

[3] = molecular target: T1, PYL1 (Arabidopsis thaliana, UniProt Q8VZS8); conditions: PYL1, literature value; cited from earlier work
T1 sequence (Q8VZS8 1-221): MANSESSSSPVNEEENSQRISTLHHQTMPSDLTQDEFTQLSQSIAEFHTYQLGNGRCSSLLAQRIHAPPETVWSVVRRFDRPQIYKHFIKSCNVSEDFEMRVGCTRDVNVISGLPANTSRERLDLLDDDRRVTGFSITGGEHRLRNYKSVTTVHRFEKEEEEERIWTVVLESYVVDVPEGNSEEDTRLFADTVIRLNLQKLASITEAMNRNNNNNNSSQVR

[4] = test system: Arabidopsis WT (Col) seedlings; assay: RNA-Seq transcriptome analysis; type: in vivo, Arabidopsis thaliana; conditions: ten-day-old plants, 50 μM, 3 h
In short: as §1

[5] = molecular target: T1, PYL1; assay: ITC binding to PYL1
In short: (§2)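 Full-length N-terminal His6-tagged receptor was expressed in E. coli BL21(DE3) and purified by Ni-NTA, ion exchange and gel filtration, with the tag removed. ITC ran at 25 °C in 25 mM HEPES, 100 mM NaCl, pH 7.5, using degassed ligand dissolved in the same buffer. Final protein was 50–100 μM and ligand 500–1000 μM.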

[6] = test system: HAB1 with PYR1, PYL1, PYL2, PYL3, PYL5, PYL6 and PYL10; assay: Phosphatase assay, HAB1 with all seven tested PYLs; type: biochemical, Arabidopsis thaliana; conditions: 5 μM ABA
In short: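 Recombinant His-tagged HAB1 phosphatase activity was measured with a Ser/Thr phosphatase assay system. Receptor:HAB1 was 0.4:0.4 μM (1:1) for PYR1, PYL1, PYL2 and PYL3, and 0.8:0.4 μM (2:1) for PYL5, PYL6 and PYL10. Mixtures were incubated with 5 μM ABA, 50 μM test compound, or both. Three biological replicates were run.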

[7] = molecular target: T2, PYR1 (Arabidopsis thaliana, UniProt O49686); assay: ITC binding to PYR1; conditions: PYR1 wild type
T2 sequence (O49686 1-191): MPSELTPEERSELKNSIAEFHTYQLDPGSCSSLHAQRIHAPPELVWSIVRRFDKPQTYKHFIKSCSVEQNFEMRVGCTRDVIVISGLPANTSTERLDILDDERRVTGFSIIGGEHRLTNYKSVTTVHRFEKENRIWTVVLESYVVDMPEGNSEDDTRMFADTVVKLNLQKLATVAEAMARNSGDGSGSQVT
In short: as §2

[8] = molecular target: T3, PYR1 dimer (Arabidopsis thaliana, UniProt O49686); assay: SEC-MALLS protein oligomeric state; conditions: 1 mM chemical(s), PYR1 80 μM
T3 sequence (O49686 1-191): T2 sequence (O49686 1-191)
In short: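 Size exclusion used a Superdex S200 column in 20 mM Tris pH 7.5, 150 mM NaCl, 1 mM β-mercaptoethanol, at 20 °C and 0.5 ml/min. The equilibration buffer held 1 mM ABA, 1 mM test compound, or both. Receptor was injected at 80 μM. Weight-averaged molar mass was calculated from on-line MALLS with a 690 nm laser.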

[9] = test system: seed germination; conditions: cited from earlier work

Kd [5] | inhibition of HAB1 activity [6] | Kd [7] | elution volume of PYR1 [8] | molecular mass of PYR1 ([8]; dimer theoretical 43 kDa) | Compound | number of genes involved in seed germination induced (GO:0009845) [1] | germination rate ([2]; 4OE seeds) | germination phenotype ([2]; 1124 (pyr1/pyl1/pyl2/pyl4) seeds) | germination rate ([2]; 3791112 seeds) | germination rate ([2]; WT seeds) | Kd [3] | number of genes specifically responsive [4] | number of differentially expressed genes (DEGs) induced ([4]; relative to DMSO) | activity in inhibiting seed germination relative to ABA [9]
23.5 µM | ≥ 70% | 22 µM | 16.02 to 17.05 mL | 22 ± 2 kDa | CC1=CC(=O)CC(C)(C)[C@@]1(O)/C=C/C(C)=C\C(=O)O [ABA, Abscisic acid] | 28 | lower than 30% | ABA insensitive phenotype | lower than 30% | lower than 30% | ~50 µM | 2602 | 3366 | –
– | – | – | – | – | N#Cc1c(C2CC2)cc(CC(=O)NC2(C(=O)O)CCCCC2)cc1C1CC1 [opabactin] | – | – | – | – | – | – | – | – | ~ 10 fold
